Experimental data taken from ChEMBL document CHEMBL4371095, “Triazole-Based Inhibitors of the Wnt/β-Catenin Signaling Pathway Improve Glucose and Lipid Metabolisms in Diet-Induced Obese Mice” (J Med Chem, 2019).
Calls of active or inactive are those of the source. The calls are words filed in the database; no cut-off is given here.

What was measured:
[1] = Toxicity in normal chow diet fed C57BL/6J mouse assessed as serum BUN level at 40 mg/kg, ip administered every 2 days for 11 weeks (reference value: 19 +/- 1.8 mg/dl); type: organism-based; details: in vivo
Mus musculus [2] = test: Effect on hepatic CycD1 mRNA level in normal chow diet fed C57BL/6J mouse at 40 mg/kg, ip administered every 2 days for 11 weeks by qPCR analysis; type: ADME, organism-based; details: in vivo
Procedure, shortened: (§1)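 Male mice, 8 weeks old, kept on normal chow throughout and dosed i.p. every 2 days in corn oil vehicle for 11 weeks. Body weight gain, liver/body weight ratio, and liver mRNA of the indicated genes were measured at sacrifice; mean ± SEM, n = 5 per group where stated.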

Mus musculus [3] = test: Effect on hepatic ACAT2 mRNA level in normal chow diet fed C57BL/6J mouse at 40 mg/kg, ip administered every 2 days for 11 weeks by qPCR analysis; type: ADME, organism-based; details: in vivo; procedure, shortened: as §1
[4] = Toxicity in normal chow diet fed C57BL/6J mouse assessed as serum ALT level at 40 mg/kg, ip administered every 2 days for 11 weeks (reference value: 20 +/- 5.1 U/L); type: organism-based; details: in vivo
[5] = Toxicity in normal chow diet fed C57BL/6J mouse assessed as serum AST level at 40 mg/kg, ip administered every 2 days for 11 weeks (reference value: 119 +/- 28.3 U/L); type: organism-based; details: in vivo
HEK293 [6] = test: Inhibition of Wnt3a activated Wnt/beta-catenin/Axin signaling (unknown origin) expressed in HEK293 cells assessed as degradation of beta-catenin by measuring decrease in beta-catenin protein expression at 1 to 10 uM after 2 hrs by Western blot method; type: cell-based; details: Homo sapiens
Procedure, shortened: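 HEK293 cells stimulated with WNT3a were treated with compound for 2 h. Cells were lysed in 10 mM HEPES, 100 μM EDTA, 10 mM KCl, 0.5% NP40, protein was quantified by BCA, and β-catenin and Axin1 were resolved on 10% SDS-PAGE and immunoblotted.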

Mus musculus [7] = test: Effect on hepatic Glp1 mRNA level in normal chow diet fed C57BL/6J mouse at 40 mg/kg, ip administered every 2 days for 11 weeks by qPCR analysis; type: ADME, organism-based; details: in vivo; procedure, shortened: as §1
[8] = Toxicity in high fat diet fed C57BL/6J mouse assessed as serum ALT level at 40 mg/kg, ip administered every 2 days for 11 weeks (reference value: 63.3 +/- 26.9 U/L); type: organism-based; details: in vivo
Mus musculus [9] = test: Decrease in hepatic ACOT4 mRNA level in high fat diet fed C57BL/6J mouse at 40 mg/kg, ip administered every 2 days for 11 weeks by qPCR analysis; type: functional, organism-based
Procedure, shortened: (§2)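 Male mice, 8 weeks old, fed a 45% kcal fat diet for 6 weeks, then dosed i.p. every 2 days in corn oil vehicle for 11 weeks. Liver mRNA of the indicated genes was quantified at sacrifice; mean ± SEM, n = 5 per group.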

Mus musculus [10] = organism: Mus musculus; test: Inhibition of Wnt/beta-catenin/Axin signaling in mouse hepatocytes assessed as decrease in PEPCK mRNA level at 5 uM by qPCR analysis; type: cell-based
Procedure, shortened: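 Normal mouse hepatocytes were treated with 5 μM compound, and lipogenic and gluconeogenic gene mRNA was measured by qPCR; mean ± S.D. of triplicates.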

HEK293 [11] = test: Inhibition of Wnt/beta-catenin signaling (unknown origin) expressed in Axin1 knock down HEK293 cells harboring TCF/LEF-responsive luciferase assessed as luminescence at 20 nM measured after 24 hrs by luciferase reporter gene assay relative to control; type: cell-based; parameters: scale not given: the % may be the effect or the level left; details: Homo sapiens
Procedure, shortened: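 HEK293 cells were transfected with siRNA against GSK3β, Axin or CK1α using RNAiMAX for 36 h. Cells were then treated with or without compound at 20 nM for 24 h, and TCF/LEF luciferase reporter activity was read.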

Mus musculus [12] = test: Decrease in hepatic FGF21 mRNA level in high fat diet fed C57BL/6J mouse at 40 mg/kg, ip administered every 2 days for 11 weeks by qPCR analysis; type: functional, organism-based; procedure, shortened: as §2
[13] = Toxicity in high fat diet fed C57BL/6J mouse assessed as serum alkaline phosphatase level at 40 mg/kg, ip administered every 2 days for 11 weeks (reference value: 58.3 +/- 3.8 U/L); type: organism-based; details: in vivo
[14] = Toxicity in high fat diet fed C57BL/6J mouse assessed as serum LDH level at 40 mg/kg, ip administered every 2 days for 11 weeks (reference value: 469 +/- 67 U/L); type: organism-based; details: in vivo
HEK293 [15] = test: Inhibition of Wnt/beta-catenin/Axin signaling (unknown origin) expressed in HEK293 cells assessed as increase in Axin binding to beta-catenin after 12 hrs by immunoprecipitation method; type: cell-based; details: Homo sapiens
Mus musculus [16] = test: Decrease in hepatic lipid accumulation in high fat diet fed C57BL/6J mouse at 40 mg/kg, ip administered every 2 days for 11 weeks; type: functional, organism-based
Procedure, shortened: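 Male mice, 8 weeks old, 24–27 g, given a 45% kcal fat diet for 6 weeks, then dosed i.p. every 2 days in corn oil vehicle with the diet continued. Sacrifice was about 24 h after the last dose. Liver was examined by H&E. Liver and serum triglyceride were measured by kit. Serum chemistry was included, and liver/body weight ratio was calculated.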

Mus musculus [17] = test: Decrease in hepatic SCD1 mRNA level in high fat diet fed C57BL/6J mouse at 40 mg/kg, ip administered every 2 days for 11 weeks by qPCR analysis; type: functional, organism-based; procedure, shortened: as §2
SW480 = test: Inhibition of Wnt/beta-catenin signaling in human SW480 cells harboring APC mutant at 50 nM after 24 hrs by luciferase reporter gene assay; type: cell-based
[18] = Inhibition of Wnt/beta-catenin signaling (unknown origin) expressed in HEK293 cells harboring siRNA after 24 hrs by luciferase reporter gene assay; type: cell-based; details: Homo sapiens, HEK293, 24 h
HEK293 [19] = test: Inhibition of Wnt (unknown origin)/FLAG-tagged human beta-catenin S33Y mutant signaling expressed in HEK293 cells harboring TCF/LEF-responsive luciferase at 100 nM measured after 24 hrs by luciferase reporter gene assay; type: cell-based
Procedure, shortened: (§3)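 HEK293 cells were transfected for 16 h with TOPFlash or FOPFlash, Renilla, and pcDNA3 wild-type or S33Y β-catenin. Compound was then added for a further 24 h. Firefly/Renilla dual-luciferase ratio was the read-out.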

Mus musculus [20] = test: Effect on liver weight adjusted by body weight gain in normal chow diet fed C57BL/6J mouse at 40 mg/kg, ip administered every 2 days for 11 weeks; type: ADME, organism-based; details: in vivo; procedure, shortened: as §1
Mus musculus [21] = test: Decrease in hepatic Glp1 mRNA level in high fat diet fed C57BL/6J mouse at 40 mg/kg, ip administered every 2 days for 11 weeks by qPCR analysis; type: functional, organism-based; procedure, shortened: as §2
HEK293 [22] = test: Inhibition of Wnt (unknown origin)/FLAG-tagged human beta-catenin signaling expressed in HEK293 cells harboring TCF/LEF-responsive luciferase at 100 nM measured after 24 hrs by luciferase reporter gene assay; type: cell-based; procedure, shortened: as §3
[23] = Toxicity in normal chow diet fed C57BL/6J mouse assessed as serum creatinine level at 40 mg/kg, ip administered every 2 days for 11 weeks by Jaffe's reaction analysis (reference value: 0.2 +/- 0.01 mg/dl); type: organism-based; details: in vivo
[24] = Toxicity in high fat diet fed C57BL/6J mouse assessed as serum cholesterol level at 40 mg/kg, ip administered every 2 days for 11 weeks (reference value: 316 +/- 25 mg/dl); type: organism-based; details: in vivo
Axin-1 (Homo sapiens) = Axin-1 (Homo sapiens) (UniProt O15169); test: Binding affinity to Axin1 (unknown origin) by SPR analysis
Axin-1 (Homo sapiens), sequence (O15169 whole entry): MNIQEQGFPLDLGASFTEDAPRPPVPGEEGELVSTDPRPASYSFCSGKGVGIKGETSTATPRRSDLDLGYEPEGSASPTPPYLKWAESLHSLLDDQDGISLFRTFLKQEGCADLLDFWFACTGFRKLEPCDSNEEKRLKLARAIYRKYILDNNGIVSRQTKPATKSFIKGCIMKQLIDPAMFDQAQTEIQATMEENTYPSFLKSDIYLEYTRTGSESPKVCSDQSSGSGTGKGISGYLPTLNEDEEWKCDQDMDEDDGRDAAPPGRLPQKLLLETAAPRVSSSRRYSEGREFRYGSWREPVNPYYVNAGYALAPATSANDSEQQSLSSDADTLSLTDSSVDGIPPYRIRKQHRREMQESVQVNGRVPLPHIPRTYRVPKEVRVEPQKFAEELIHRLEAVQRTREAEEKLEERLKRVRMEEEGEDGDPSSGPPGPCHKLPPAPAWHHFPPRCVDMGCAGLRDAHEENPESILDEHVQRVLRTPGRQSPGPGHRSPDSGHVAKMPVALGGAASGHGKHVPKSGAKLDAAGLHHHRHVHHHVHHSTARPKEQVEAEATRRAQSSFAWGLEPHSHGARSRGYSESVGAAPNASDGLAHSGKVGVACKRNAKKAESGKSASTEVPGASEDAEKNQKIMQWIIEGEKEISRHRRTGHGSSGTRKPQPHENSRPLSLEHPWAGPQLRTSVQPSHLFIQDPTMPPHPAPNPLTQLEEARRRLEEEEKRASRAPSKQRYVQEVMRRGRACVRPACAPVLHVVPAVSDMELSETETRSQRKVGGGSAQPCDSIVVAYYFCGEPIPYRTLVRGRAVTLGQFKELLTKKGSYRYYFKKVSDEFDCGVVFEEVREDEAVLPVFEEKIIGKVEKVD

With Cc1ccccc1-n1nnc(C(=O)Nc2ccc3ccccc3n2)c1C the Activity [1] was 21.8 mg/dL, the Activity (Mus musculus [2]) was “Non-Toxic” and the Activity (Mus musculus [3]) was “Non-Toxic”. The Activity [4] was 12.8 U/L, the Activity [5] was 74.5 U/L and the inhibition (HEK293 [6]) was “Active”. The Activity (Mus musculus [7]) was “Non-Toxic”, the Activity [8] was 21 U/L and the Activity (Mus musculus [9]) was “Active”. The inhibition (Mus musculus [10]) was “Active”, the Activity (HEK293 [11]) was 41% and the Activity (Mus musculus [12]) was “Active”. The Activity [13] was 51 U/L, the Activity [14] was 313 U/L and the inhibition (HEK293 [15]) was “Active”. The Activity (Mus musculus [16]) was “Active”, the Activity (Mus musculus [17]) was “Active” and the inhibition (SW480) was “Active”. For the same molecule, the IC50 [18] was 20 nM, the inhibition (HEK293 [19]) was “Active” and the Activity (Mus musculus [20]) was “Non-Toxic”. The Activity (Mus musculus [21]) was “Active”, the inhibition (HEK293 [22]) was “Active” and the Activity [23] was 0.2 mg/dL. The Activity [24] was 223 mg/dL and the Activity (Axin-1 (Homo sapiens)) was “inactive”.
